In series [1] the target is Heat shock cognate 71 kDa protein (Homo sapiens) (UniProt P11142). In words: Allosteric regulation of recombinant HSC70 (unknown origin) ATPase activity assessed as increase in ADP production at 10 uM after 10 mins in presence of HCV wild type poly U/UC RNA by HPLC analysis. The gist of the method: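 Recombinant Hsc70 (0.25 μM) incubated with compound at 10 μM plus ATP and 0.5 μM HCV wild-type poly U/UC RNA in MOPS buffer pH 7.4 (Mg(OAc)2, KOAc, DTT, BSA), 37 °C, 10 min. Stopped with TCA (15% final), extracted with trichlorotrifluoroethane:trioctylamine, ADP quantified by HPLC against standard curve on same column. Mean ± SD, three experiments.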

For series [2] the target is unchanged. In words: Displacement of biotinylated-rac-cryptopleurine from recombinant HSC70 (unknown origin) […] by Western blot analysis. In outline: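 Biotinylated rac-cryptopleurine loaded overnight at room temperature onto streptavidin resin in 50% DMSO/50% protein-binding buffer (20 mM Hepes pH 7.9, 100 mM NaCl, 0.5% NP-40, 6 mM MgCl2). Resin washed, then incubated 2 h at room temperature with recombinant His-Hsc70 (E. coli BL21(DE3)pLysS, Ni-NTA purified) in 2.5% BSA. Bound Hsc70 eluted with buffer alone or with compound.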
For orientation: Immunoblotting shows a protein as a band on a membrane.

Series [3] has the same target. The series can be described thus: Induction of HSC70 chaperone activity in human Huh-luc/neo-ET cells co-transfected with FLAG-tagged CHIP assessed as reduction in HCV RNA NS5A protein expression at 6 nM after 24 hrs. It is filed as cell-based. In outline:
(§1)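 Huh-luc/neo-ET replicon cells (HCV 1b Con1, DMEM, 10% FBS) transiently transfected with FLAG-CHIP plasmid or empty vector, then treated 24 h with compound. HCV RNA, NS3 and NS5A protein levels measured. Representative of more than two independent experiments; two-tailed Student's t-test, p < .05.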

The target is the same in series [4]. In words: Induction of HSC70 (unknown origin) chaperone activity assessed as reactivation of guanidine-denatured luciferase at 10 uM in presence of human recombinant CHIP by luciferase reporter gene assay. A general note: In a reporter assay the amount or activity of a reporter protein is the signal.
For series [5] the target is unchanged. In words: Induction of HSC70 chaperone activity in human Huh-luc/neo-ET cells assessed as reduction in HCV RNA NS3 protein expression at 6 nM after 24 hrs. The format is cell-based. The gist of the method: as §1
Series [6] concerns HepG2 2.2.15. In words: Cytotoxicity against human HepG2(2.2.15) cells assessed as cell growth inhibition. The format is cell-based. In outline:
(§2)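 Cell growth measured against DMSO vehicle in HepG2.2.15 cells (MEME, 10% FCS, 50 µg/ml kanamycin) or in Huh-luc/neo-ET cells. IC50 = concentration giving 50% inhibition of cell growth. Mean ± SD of three independent experiments.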

Series [7] relates to Huh-luc/neo-ET. In words: Effect on HSC70 expression in human Huh-luc/neo-ET cells at 6 nM measured up to 72 hrs by Western blot analysis.
The test system of series [8] is Hepatitis C virus. In words: Antiviral activity against HCV genotype 1b con1 infected in human Huh-luc/neo-ET cells assessed as inhibition of viral replication after 72 hrs. As to conditions: isolate Con1, Huh-luc/neo-ET. The format is functional, organism-based, Hepacivirus hominis. In outline:
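Firefly-luciferase reporter in the Con1 genotype 1b subgenomic replicon used to follow HCV replication in Huh-luc/neo-ET cells, tested without G418 (routinely kept in DMEM, 10% FBS, 1 mM nonessential amino acids, 250 µg/ml G418, 37 °C, 5% CO2). Luciferase read on a plate reader. EC50 = concentration giving 50% inhibition of replication versus DMSO vehicle. Mean ± SD of three independent experiments.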

Series [9] deals with Heat shock cognate 71 kDa protein (Homo sapiens) (UniProt P11142). In words: Induction of HSC70 chaperone activity in human Huh-luc/neo-ET cells assessed as reduction in HCV RNA NS5A protein expression at 6 nM after 24 hrs. It is filed as cell-based. The gist of the method:
as §1

The nature of series [10]: Cytotoxicity against human Huh-luc/neo-ET cells assessed as cell growth inhibition. The format is cell-based. In outline:
as §2

The target of series [11] is Heat shock cognate 71 kDa protein (Homo sapiens) (UniProt P11142). The series can be described thus: Induction of HSC70 chaperone activity in human Huh-luc/neo-ET cells co-transfected with FLAG-tagged CHIP assessed as reduction in HCV RNA NS3 protein expression at 6 nM after 24 hrs. The format is cell-based. In outline:
as §1

The nature of series [12]: Effect on […] CHIP expression in human Huh-luc/neo-ET cells at 6 nM after 24 hrs. It is filed as ADME, cell-based. The settings on record: 0.006 µM.
Series [13] can be described thus: Therapeutic index, ratio of IC50 for human Huh-luc/neo-ET cells to EC50 for HCV genotype 1b con1. The settings on record: Huh-luc/neo-ET cells (HCV genotype 1b con1), read-out: Ratio IC50/EC50. It is filed as toxicity.
Series [14] deals with Hepatitis B virus. The series can be described thus: Antiviral activity against HBV infected in human HepG2(2.2.15) cells assessed as inhibition of viral DNA level after 6 days by Southern blot analysis. It is filed as functional. As to conditions: HepG2 2.2.15, 144 h. In outline: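 HepG2.2.15 cells (HBV genome integrated; MEME, 10% FCS, kanamycin) seeded ~5 × 10^5 per well and grown 6 days, then given compound for 6 days with fresh medium every other day. Total DNA (20 μg) run on 1% agarose, blotted, hybridized overnight at 65 °C with 32P-labeled full-length HBV probe; read by film or PhosphorImager.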

Series [15] addresses Heat shock cognate 71 kDa protein (Homo sapiens) (UniProt P11142). The series can be described thus: Induction of HSC70 chaperone activity in human Huh-luc/neo-ET cells co-transfected with FLAG-tagged CHIP assessed as reduction in HCV RNA NS5A protein expression at 3 nM after 24 hrs. It is filed as cell-based. In outline:
(§3)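 Huh-luc/neo-ET replicon cells transiently transfected with FLAG-tagged CHIP plasmid or empty vector and treated with compound for 24 h. HCV RNA and NS3 and NS5A protein levels measured. Representative of more than two independent experiments; two-tailed Student's t-test, p < .05.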

Series [16] is described as follows: Effect on […] CHIP expression in human Huh-luc/neo-ET cells at 3 nM after 24 hrs. The format is ADME, cell-based. As to conditions: 0.003 µM.
For series [17], the target named is Heat shock cognate 71 kDa protein (Homo sapiens) (UniProt P11142). The series can be described thus: Induction of HSC70 chaperone activity in human Huh-luc/neo-ET cells assessed as reduction in HCV RNA NS5A protein expression at 3 nM after 24 hrs. The format is cell-based. In outline: as §3
Series [18] relates to HepG2 2.2.15. In words: Effect on HSC70 expression in human HepG2(2.2.15) cells at 3 nM measured up to 72 hrs by Western blot analysis. The format is functional, cell-based.
Series [19] concerns the target Heat shock cognate 71 kDa protein (Homo sapiens) (UniProt P11142). In words: Induction of HSC70 chaperone activity in human Huh-luc/neo-ET cells co-transfected with FLAG-tagged CHIP assessed as reduction in HCV RNA NS3 protein expression at 3 nM after 24 hrs. The format is cell-based. The gist of the method: as §3
The target is the same in series [20]. The series can be described thus: Induction of HSC70 chaperone activity in human Huh-luc/neo-ET cells assessed as reduction in HCV RNA NS3 protein expression at 3 nM after 24 hrs. The format is cell-based. The gist of the method: as §3

Active and inactive are the calls of the source. The rule behind the calls is not given here. Some results are limits rather than exact numbers.

Chain of Heat shock cognate 71 kDa protein (Homo sapiens) (P11142 2-646 limits assumed): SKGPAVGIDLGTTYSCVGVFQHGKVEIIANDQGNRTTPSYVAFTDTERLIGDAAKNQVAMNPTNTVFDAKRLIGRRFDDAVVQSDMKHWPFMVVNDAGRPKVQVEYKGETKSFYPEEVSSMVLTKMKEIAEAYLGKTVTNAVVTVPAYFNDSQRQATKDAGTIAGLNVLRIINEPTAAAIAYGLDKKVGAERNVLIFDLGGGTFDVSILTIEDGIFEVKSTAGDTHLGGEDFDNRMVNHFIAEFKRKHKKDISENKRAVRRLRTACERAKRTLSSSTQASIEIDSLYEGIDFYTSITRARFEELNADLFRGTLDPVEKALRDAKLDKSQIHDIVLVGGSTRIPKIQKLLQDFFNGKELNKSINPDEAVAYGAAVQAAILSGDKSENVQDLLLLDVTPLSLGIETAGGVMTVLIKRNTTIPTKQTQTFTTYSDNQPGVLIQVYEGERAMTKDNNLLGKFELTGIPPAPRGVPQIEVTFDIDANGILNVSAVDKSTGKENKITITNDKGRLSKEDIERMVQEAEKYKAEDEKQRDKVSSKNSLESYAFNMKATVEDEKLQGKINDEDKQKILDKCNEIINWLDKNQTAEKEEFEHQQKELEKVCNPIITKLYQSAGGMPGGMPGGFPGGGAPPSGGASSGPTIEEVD

One may read the IC50 as the concentration that gives 50% inhibition. In general, EC50 refers to the concentration giving half of the maximal effect. Broadly, the EC10 is the concentration needed for an effect of 10%. Regarding `COc1ccc2c3c(c4cc(OC)c(OC)cc4c2c1)C[C@H]1C[C@H](O)CCN1C3`, the result in [1], in series [3], in series [4], in series [5], in series [9] and in series [11] was Active. In addition, the “displacement activity (active/not active)” value in [2] was “Active”. Further, the IC50 in [6] stood at 49 nM; in series [10], 5 nM. Besides, the result in series [7] was inactive. Also, the EC50 in series [8] is 1.4 nM. Also, the Activity result in [12] is listed as “Non-Toxic”. Further, the selectivity ratio in series [13] worked out at 3.57. Also, the EC10 in series [14] was above 5.5 nM.
As for `COc1cc2c3c(c4cc(OC)c(OC)cc4c2cc1OC)[C@H](O)[C@@H]1CCCN1C3`, the results for the half-maximal inhibitory concentration (IC50) in series [6] and in [10] were 98.9 nM and 91 nM, respectively. The EC50 in series [8] was 31.5 nM. The selectivity ratio in series [13] was determined as 2.89. For the same molecule, in series [14], the EC10 was above 300 nM.
In the case of `COc1ccc2c3c(c4cc(OC)c(OC)cc4c2c1)C[C@H]1CN(C2CC2)CN1C3` (racemic), the half-maximal inhibitory concentration (IC50) in series [6] was 820 nM; in series [10] it was 1000 nM. In addition, the EC50 in series [8] amounted to 750 nM. Besides, in [13], the selectivity ratio came to 1.33. Further, in series [14], the EC10 was above 300 nM.
For the molecule `COc1ccc2c3c(c4cc(OC)c(OC)cc4c2c1)C[C@H]1CCN(N(C)C)CN1C3` (racemic), the IC50 in [6] is 2400 nM; in series [10] it was 4000 nM. In addition, the EC50 in series [8] amounted to 3750 nM. Besides, the selectivity ratio in [13] is 1.07. In addition, the EC10 in series [14] was above 900 nM.
Consider `COc1ccc2c3c(c4cc(OC)c(OC)cc4c2c1)C[C@H]1CCOCN1C3` (racemic), for which the IC50 amounted to 1100 nM in [6] and 1000 nM in series [10]. Further, the EC50 in series [8] is 651 nM. In series [13], the selectivity ratio came to 1.54. The EC10 in [14] is above 500 nM.
Take `COc1ccc2c3c(c4cc(OC)c(OC)cc4c2c1)C[C@H]1CCCCCN1C3` (racemic): the IC50 amounted to 2700 nM in series [6] and 300 nM in [10]. Besides, in series [8], the EC50 is 52.3 nM. In addition, the selectivity ratio in series [13] turned out to be 5.75. Besides, the EC10 in [14] was above 1000 nM.
As to `COc1ccc2c3c(c4cc(OC)c(OC)cc4c2c1)C[C@H]1CCOCCN1C3` (racemic), the figures for the IC50 in series [6] and in series [10] were 4000 nM and 120 nM, respectively. In series [8], the EC50 worked out at 16.7 nM. Besides, the selectivity ratio in series [13] turned out to be 7.19. Moreover, the EC10 in series [14] was above 300 nM.
Turning to `COc1ccc2c3c(c4cc(OC)c(OC)cc4c2c1)C[C@H]1C[C@@H](O)CCN1C3` (racemic), the “displacement activity (active/not active)” value in series [2] is “inactive”. The IC50 amounted to 134 nM in series [6] and 42.1 nM in series [10]. Also, the EC50 in [8] was 4.9 nM. Further, the selectivity ratio in series [13] is 8.59. Moreover, the EC10 in series [14] was above 26 nM.
Take `COc1ccc2c3c(c4cc(OC)c(OC)cc4c2c1)C[C@H]1CC[C@@H](O)CN1C3` (racemic): in series [1], the outcome was Active. Also, the “displacement activity (active/not active)” value in series [2] was “inactive”. Further, the results for the IC50 in [6] and in series [10] were 258 nM and 21.3 nM, respectively. Besides, the EC50 in series [8] stood at 3 nM. Also, the selectivity ratio in series [13] came out at 7.1. Besides, the EC10 in series [14] is above 25 nM.
Regarding `COc1ccc2c3c(c4cc(OC)c(OC)cc4c2c1)C[C@H]1CC[C@H](O)CN1C3` (racemic), the result in [1] was Active. In [2], the “displacement activity (active/not active)” value is “inactive”. Moreover, the IC50 in series [6] is 1600 nM; in series [10] it was 3750 nM. Further, in series [8], the EC50 came out at 246 nM. The selectivity ratio in [13] turned out to be 15.2. The EC10 in series [14] was above 3000 nM.
As for `COc1ccc2c3c(c4cc(OC)c(OC)cc4c2c1)C[C@H]1CNCCN1C3` (racemic), the IC50 in series [6] was determined as 1400 nM; in [10], 1000 nM. Also, in series [8], the EC50 amounted to 183 nM. In series [13], the selectivity ratio is 5.46. Besides, in series [14], the EC10 is above 500 nM.
Consider `COc1ccc2c3c(c4cc(OC)c(OC)cc4c2c1)C[C@H]1CCCCN1C3` [CRYPTOPLEURINE], for which the result in series [1], in series [4], in [15], in series [17], in series [19] and in [20] was Active. In addition, the Activity entry in series [16] is “Non-Toxic”. For the same molecule, the outcome in series [18] was inactive. In [14], the EC10 was above 30 nM.

For the origin of these results see ChEMBL document CHEMBL4219061, “Structure-activity relationships of cryptopleurine analogs with E-ring modifications as anti-hepatitis C virus agents” (Bioorg Med Chem, 2018).
